# Test results from ChEMBL document CHEMBL1629653, “CMY-31 and CMY-36 cephalosporinases encoded by ColE1-like plasmids” (Antimicrob Agents Chemother, 2009).
# How the values were obtained:
# [1] = Ratio of Kcat to Km of CMY-2 by spectrophotometry
# In short: (§1)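 CMY β-lactamases purified from sonicated, ultracentrifuge-clarified extracts of E. coli DH5α clones (pB-cmy36, pB-cmy2) by Q- then S-Sepharose ion exchange (>90% pure by SDS-PAGE); steady-state hydrolysis kinetics measured spectrophotometrically, CMY-2 run in parallel.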
# [2] = Activity of CMY-2 by spectrophotometry; in short: as §1
Compound,kcat/Km [1] [M⁻¹ s⁻¹],Km [2] [µM],kcat [2] [s⁻¹]
CC1(C)S[C@@H]2[C@H](NC(=O)Cc3ccccc3)C(=O)N2[C@H]1C(=O)O,2.5e+07,0.4,10
O=C(Cc1cccs1)N[C@@H]1C(=O)N2C(C(=O)O)=C(/C=C/c3ccc([N+](=O)[O-])cc3[N+](=O)[O-])CS[C@H]12,9.8e+07,10,980
CO/N=C(\C(=O)N[C@@H]1C(=O)N2C(C(=O)O)=C(COC(C)=O)CS[C@H]12)c1csc(N)n1,,,< 0.01
O=C(Cc1cccs1)N[C@@H]1C(=O)N2C(C(=O)[O-])=C(C[n+]3ccccc3)CS[C@H]12,2.5e+06,120,300
